Measurements: ChEMBL document CHEMBL2016434, “Exploiting the P-1 pocket of BRCT domains toward a structure guided inhibitor design” (ACS Med Chem Lett, 2011)
Calls of active or inactive are those of the source. The calls are words filed in the database; no cut-off is given here. Non-standard residues stand in square brackets, D forms with d. Residues, ends and D or L forms follow the SMILES beside them. *: point of attachment. Benzoyl(3-Ph) = O=C(c1cccc(-c2ccccc2)c1)*; 2Nal = N[C@@H](Cc1ccc2ccccc2c1)C(=O)O; d2Nal = N[C@H](Cc1ccc2ccccc2c1)C(=O)O; Pentanoyl(5-Ph) = O=C(CCCCc1ccccc1)*; Butanoyl(4-Ph) = O=C(CCCc1ccccc1)*; Hydrocinnamoyl = O=C(CCc1ccccc1)*; pS = N[C@@H](COP(=O)(O)O)C(=O)O; X1 = O=C(C/C=C/c1ccccc1)*

How the values were obtained:
[1] = biological target: T1, Breast cancer type 1 susceptibility protein (Homo sapiens, UniProt P38398); assay: Inhibition of BRCT domain of His-tagged BRCA1 after 1 min by competitive fluorescence polarization assay
Target sequence in this assay (P38398 whole entry, the tested form may be a part): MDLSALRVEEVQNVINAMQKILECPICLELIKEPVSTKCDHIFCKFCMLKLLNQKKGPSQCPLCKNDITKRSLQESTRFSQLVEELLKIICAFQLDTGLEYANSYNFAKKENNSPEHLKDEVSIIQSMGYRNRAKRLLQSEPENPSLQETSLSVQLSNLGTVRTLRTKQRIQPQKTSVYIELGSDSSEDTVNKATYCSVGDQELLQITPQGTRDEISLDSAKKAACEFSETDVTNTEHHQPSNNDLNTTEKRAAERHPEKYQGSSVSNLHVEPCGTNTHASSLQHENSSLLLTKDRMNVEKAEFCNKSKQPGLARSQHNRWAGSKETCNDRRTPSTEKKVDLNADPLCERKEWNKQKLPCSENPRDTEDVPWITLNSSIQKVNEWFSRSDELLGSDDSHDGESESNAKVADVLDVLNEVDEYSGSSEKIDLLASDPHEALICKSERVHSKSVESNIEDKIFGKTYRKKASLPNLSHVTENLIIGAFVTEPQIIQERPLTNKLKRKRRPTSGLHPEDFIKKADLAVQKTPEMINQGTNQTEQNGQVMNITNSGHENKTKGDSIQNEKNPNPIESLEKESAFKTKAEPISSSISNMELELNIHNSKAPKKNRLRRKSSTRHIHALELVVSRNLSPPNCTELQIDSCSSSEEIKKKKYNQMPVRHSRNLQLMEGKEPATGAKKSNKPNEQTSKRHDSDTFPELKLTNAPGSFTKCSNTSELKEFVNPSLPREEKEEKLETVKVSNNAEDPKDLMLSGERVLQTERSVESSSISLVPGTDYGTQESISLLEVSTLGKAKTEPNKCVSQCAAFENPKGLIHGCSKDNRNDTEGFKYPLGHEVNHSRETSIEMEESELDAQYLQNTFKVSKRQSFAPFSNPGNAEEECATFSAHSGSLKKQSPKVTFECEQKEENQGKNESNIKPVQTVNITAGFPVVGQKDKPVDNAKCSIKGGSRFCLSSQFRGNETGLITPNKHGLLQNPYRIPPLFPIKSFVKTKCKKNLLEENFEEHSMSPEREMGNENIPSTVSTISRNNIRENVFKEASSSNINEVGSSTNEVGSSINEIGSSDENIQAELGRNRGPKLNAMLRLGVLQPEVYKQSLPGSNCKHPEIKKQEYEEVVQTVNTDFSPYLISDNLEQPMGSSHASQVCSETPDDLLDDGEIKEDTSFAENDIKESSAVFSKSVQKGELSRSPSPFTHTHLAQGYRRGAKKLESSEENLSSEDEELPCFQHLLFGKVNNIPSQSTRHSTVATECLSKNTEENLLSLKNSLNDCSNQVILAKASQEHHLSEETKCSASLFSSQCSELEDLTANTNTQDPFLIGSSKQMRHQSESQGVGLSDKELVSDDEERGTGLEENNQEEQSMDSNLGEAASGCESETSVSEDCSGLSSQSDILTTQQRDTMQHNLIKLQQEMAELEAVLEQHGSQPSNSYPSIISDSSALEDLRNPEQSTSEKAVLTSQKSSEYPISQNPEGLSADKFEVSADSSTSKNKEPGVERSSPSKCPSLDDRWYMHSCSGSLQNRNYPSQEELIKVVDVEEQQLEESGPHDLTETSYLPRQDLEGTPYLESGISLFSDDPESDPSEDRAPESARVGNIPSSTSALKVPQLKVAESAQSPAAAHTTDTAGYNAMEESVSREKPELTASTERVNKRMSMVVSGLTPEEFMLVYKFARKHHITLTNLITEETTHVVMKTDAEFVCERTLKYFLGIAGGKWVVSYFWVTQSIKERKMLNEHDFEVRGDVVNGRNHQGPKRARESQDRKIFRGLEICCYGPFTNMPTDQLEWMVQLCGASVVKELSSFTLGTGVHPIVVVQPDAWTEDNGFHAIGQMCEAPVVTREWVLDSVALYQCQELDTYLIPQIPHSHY

[2] = biological target: T1, Breast cancer type 1 susceptibility protein; assay: Displacement of phospho-BACH1 protein from BRCT domain of BRCA1 at 0.5 to 5000 uM by PAGE analysis
Outline: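 Phospho-BACH1 peptide immobilized on streptavidin–agarose beads was incubated with BRCT-BRCA1 together with the competing peptide mimics. Beads were then isolated and the bound protein resolved by polyacrylamide gel electrophoresis, followed by phosphor-screen exposure. Relative band intensities were quantified, and pulldown IC50 values were obtained by curve fitting.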
Target sequence in this assay (P38398 whole entry, looked up, the tested form may be a part): as the sequence (P38398 whole entry, the tested form may be a part) above

| SMILES | Ki [1] [nM] | Activity [2] |
| --- | --- | --- |
| CC(=O)N[C@@H](Cc1ccc2ccccc2c1)C(=O)N[C@@H](COP(=O)(O)O)C(=O)N1CCC[C@H]1C(=O)N[C@H](C(=O)N[C@@H](Cc1ccccc1)C(N)=O)[C@@H](C)O (Ac-[2Nal][pS]PTF-NH2) | 1240 | – |
| CC(=O)N[C@H](Cc1ccc2ccccc2c1)C(=O)N[C@@H](COP(=O)(O)O)C(=O)N1CCC[C@H]1C(=O)N[C@H](C(=O)N[C@@H](Cc1ccccc1)C(N)=O)[C@@H](C)O (Ac-[d2Nal][pS]PTF-NH2) | 19400 | – |
| CC(C)[C@H](NC(=O)[C@@H]1CCCN1C(=O)[C@H](COP(=O)(O)O)NC(=O)CCc1ccccc1)C(=O)N[C@@H](Cc1ccccc1)C(=O)O (Hydrocinnamoyl-[pS]PVF-OH) | 100 | – |
| CC(C)[C@H](NC(=O)[C@@H]1CCCN1C(=O)[C@H](COP(=O)(O)O)NC(=O)CCCc1ccccc1)C(=O)N[C@@H](Cc1ccccc1)C(=O)O ({Butanoyl(4-Ph)}-[pS]PVF-OH) | 500 | – |
| CC(C)[C@H](NC(=O)[C@@H]1CCCN1C(=O)[C@H](COP(=O)(O)O)NC(=O)CCCCc1ccccc1)C(=O)N[C@@H](Cc1ccccc1)C(=O)O ({Pentanoyl(5-Ph)}-[pS]PVF-OH) | 12000 | – |

Next, values leading:

| Ki [1] [nM] | Activity [2] | SMILES |
| --- | --- | --- |
| 540 | – | CC(=O)N[C@@H](Cc1ccc2ccccc2c1)C(=O)N[C@@H](COP(=O)(O)O)C(=O)N1CCC[C@H]1C(=O)N[C@H](C(=O)N[C@@H](Cc1ccccc1)C(N)=O)C(C)C (Ac-[2Nal][pS]PVF-NH2) |
| 130 | – | CC(=O)N[C@@H](Cc1ccc2ccccc2c1)C(=O)N[C@@H](COP(=O)(O)O)C(=O)N1CCC[C@H]1C(=O)N[C@H](C(=O)N[C@@H](Cc1ccccc1)C(=O)O)C(C)C (Ac-[2Nal][pS]PVF-OH) |
| 40 | Active | CC(C)[C@H](NC(=O)[C@@H]1CCCN1C(=O)[C@H](COP(=O)(O)O)NC(=O)C/C=C/c1ccccc1)C(=O)N[C@@H](Cc1ccccc1)C(=O)O (X1-[pS]PVF-OH) |
| 80 | Active | CC(C)[C@H](NC(=O)[C@@H]1CCCN1C(=O)[C@H](COP(=O)(O)O)NC(=O)c1cccc(-c2ccccc2)c1)C(=O)N[C@@H](Cc1ccccc1)C(=O)O ({Benzoyl(3-Ph)}-[pS]PVF-OH) |
